Test [1] has as its system HT-29. In words: Cytotoxicity against human HT-29 cells assessed as growth inhibition after 120 hrs by MTT assay. In kind it is functional, cell-based. The note with it: HT-29, 120 h. The gist of the method:
(§1)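 Cells kept in DMEM with 10% FBS, penicillin and streptomycin at 37 °C, 5% CO2. Seeded at 2000 cells/well, grown 24 h, then exposed to a range of compound concentrations for 120 h. MTT at 0.5 mg/mL added for 4 h at 37 °C. Formazan dissolved in DMSO, absorbance read at 570 nm. IC50 is the mean of three determinations.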

In another test the test system is KETR3. In words: Cytotoxicity against human Ketr3 cells assessed as growth inhibition after 120 hrs by MTT assay. The test is classed as functional, cell-based. The note with it: KETR3, 120 h. The gist of the method:
as §1

The subject of a further test is A-375. Put plainly: Cytotoxicity against human A375 cells assessed as growth inhibition after 120 hrs by MTT assay. The test is classed as functional, cell-based. The note with it: A-375, 120 h. The gist of the method:
as §1
(Formazan colour is commonly taken as a measure of viable cells.)

In the next test the test system is MX1. In words: Cytotoxicity against human MX1 cells assessed as growth inhibition after 120 hrs by MTT assay. The test is classed as functional, cell-based. The conditions noted are these: MX1, 120 h. In short, it runs like this: as §1
The test system of a further test is HepG2. In words: Cytotoxicity against human HepG2 cells assessed as growth inhibition after 120 hrs by MTT assay. The note with it: HepG2, 120 h. In kind it is functional, cell-based. In short, it runs like this:
as §1

For test [2], the target named is RAF proto-oncogene serine/threonine-protein kinase (Homo sapiens, UniProt P04049). In words: Inhibition of C-Raf (unknown origin) after 1 hr by ADP-Glo assay. The gist of the method: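 Run in duplicate. Kinase, substrate, ATP and compound reacted 1 h at 30 °C. ADP-Glo reagent was added to stop the reaction, followed by 40 min at 27 °C. Kinase detection reagent was then added for a further 30 min at the same temperature before luminescence reading.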
Sequence of RAF proto-oncogene serine/threonine-protein kinase (P04049 whole entry): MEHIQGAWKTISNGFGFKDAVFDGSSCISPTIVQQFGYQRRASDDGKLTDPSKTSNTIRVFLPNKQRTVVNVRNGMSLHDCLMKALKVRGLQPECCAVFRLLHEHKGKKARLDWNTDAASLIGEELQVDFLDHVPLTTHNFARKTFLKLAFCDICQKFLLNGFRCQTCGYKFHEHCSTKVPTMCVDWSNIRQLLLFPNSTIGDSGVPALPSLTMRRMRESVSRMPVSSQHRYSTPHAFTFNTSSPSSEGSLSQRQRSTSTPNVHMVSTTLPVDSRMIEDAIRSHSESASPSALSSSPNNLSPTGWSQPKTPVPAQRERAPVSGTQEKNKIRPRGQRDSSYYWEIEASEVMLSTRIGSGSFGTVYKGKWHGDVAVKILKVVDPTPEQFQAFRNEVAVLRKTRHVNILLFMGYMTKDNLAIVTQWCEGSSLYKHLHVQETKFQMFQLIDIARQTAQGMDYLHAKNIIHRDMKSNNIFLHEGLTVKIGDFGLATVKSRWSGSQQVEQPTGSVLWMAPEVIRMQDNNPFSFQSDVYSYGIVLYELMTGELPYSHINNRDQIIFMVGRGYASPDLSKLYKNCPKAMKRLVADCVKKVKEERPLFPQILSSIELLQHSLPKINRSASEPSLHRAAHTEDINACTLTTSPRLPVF
On the technique in general: ADP-Glo turns the ADP formed in a reaction into a luminescent signal.

For test [3], the target named is Serine/threonine-protein kinase B-raf (Homo sapiens, UniProt P15056). In words: Inhibition of B-Raf (unknown origin) after 1 hr by ADP-Glo assay.
Sequence of Serine/threonine-protein kinase B-raf (P15056 whole entry): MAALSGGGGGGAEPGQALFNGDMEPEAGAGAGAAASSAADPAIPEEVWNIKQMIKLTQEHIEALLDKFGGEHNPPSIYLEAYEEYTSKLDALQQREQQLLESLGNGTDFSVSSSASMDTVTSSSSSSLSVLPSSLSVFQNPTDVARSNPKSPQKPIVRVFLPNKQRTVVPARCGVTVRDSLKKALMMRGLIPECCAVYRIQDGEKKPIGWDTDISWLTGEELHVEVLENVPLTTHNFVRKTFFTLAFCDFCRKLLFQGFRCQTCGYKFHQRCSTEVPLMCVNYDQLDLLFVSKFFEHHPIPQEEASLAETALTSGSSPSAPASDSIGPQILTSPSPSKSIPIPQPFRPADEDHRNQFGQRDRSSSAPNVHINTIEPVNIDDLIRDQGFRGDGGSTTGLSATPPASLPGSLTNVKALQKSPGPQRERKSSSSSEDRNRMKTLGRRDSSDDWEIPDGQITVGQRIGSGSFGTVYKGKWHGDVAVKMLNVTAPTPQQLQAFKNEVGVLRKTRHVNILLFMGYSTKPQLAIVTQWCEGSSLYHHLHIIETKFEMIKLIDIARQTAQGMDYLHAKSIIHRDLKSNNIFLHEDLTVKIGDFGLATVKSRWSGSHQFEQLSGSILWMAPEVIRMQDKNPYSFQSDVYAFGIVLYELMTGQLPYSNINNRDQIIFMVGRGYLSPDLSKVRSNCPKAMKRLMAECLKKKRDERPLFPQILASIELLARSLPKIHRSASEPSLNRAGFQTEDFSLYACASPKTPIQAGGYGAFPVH
The test system of test [4] is HT-29. Put plainly: Potency index, ratio of sorafenib IC50 to compound IC50 for human HT-29 cells. In kind it is functional.

As a reminder, the IC50 is the concentration at which inhibition is half-maximal. On to `CNC(=O)/C=C/c1ccc(NC(=O)Nc2ccc(Cl)c(C(F)(F)F)c2)cc1`, for which the IC50 with HT-29 [1] is 11.7 µM; in the test on KETR3 it was 21.2 µM; in the test with A-375, 20.9 µM; with MX1 it was 13.8 µM; in the test with HepG2, 20.4 µM.

For `CC(NC(=O)/C=C/c1ccc(NC(=O)Nc2ccc(Cl)c(C(F)(F)F)c2)cc1)c1ccccc1` (centres undefined), the IC50 with HT-29 [1] turned out to be 1.06 µM; in the test with KETR3 it was 21.2 µM; in the test on A-375, 20.8 µM; in the test on MX1, 3.13 µM; with HepG2, 12.2 µM.

Take `CC(NC(=O)/C=C/c1ccc(NC(=O)Nc2cc(C(F)(F)F)ccc2Cl)cc1)c1ccccc1` (centres undefined): the IC50 with HT-29 [1] amounted to 4.19 µM; in the test with KETR3, 14.3 µM; in the test with A-375, 40.9 µM; in the test with MX1 it was 1.89 µM; in the test on HepG2, 35.9 µM.

For `O=C(/C=C/c1ccc(NC(=O)Nc2ccc(Cl)c(C(F)(F)F)c2)cc1)NC1CCC1`, the IC50 stood at 4.43 µM with HT-29 [1]; 17.3 µM in the test on KETR3; 15.4 µM with A-375; 4.53 µM in the test with MX1; 7.51 µM in the test on HepG2.

As for `CC1CN(C(=O)/C=C/c2ccc(NC(=O)Nc3ccc(Cl)c(C(F)(F)F)c3)cc2)CC(C)O1` (centres undefined), the concentration for half-maximal inhibition (IC50) in the test with HT-29 [1] was 9.1 µM; in the test with KETR3, greater than 50 µM; in the test with A-375 it was greater than 50 µM; with MX1, 12.8 µM; with HepG2, 45.9 µM.

For `CNC(=O)CCc1ccc(NC(=O)Nc2ccc(Cl)c(C(F)(F)F)c2)cc1`, the IC50 was 20.6 µM in the test with HT-29 [1]; 24 µM in the test on KETR3; 25.2 µM in the test with A-375; 20.4 µM with MX1; 21 µM with HepG2.

As for `CC(NC(=O)CCc1ccc(NC(=O)Nc2ccc(Cl)c(C(F)(F)F)c2)cc1)c1ccccc1` (centres undefined), the IC50 with HT-29 [1] was 26.5 µM; in the test with KETR3 it was greater than 50 µM; in the test on A-375, greater than 50 µM; in the test with MX1, greater than 50 µM; in the test on HepG2, greater than 50 µM.

Take `O=C(CCc1ccc(NC(=O)Nc2ccc(Cl)c(C(F)(F)F)c2)cc1)NC1CCC1`: the IC50 in the test with HT-29 [1] was 21.3 µM; in the test with KETR3 it was greater than 50 µM; in the test with A-375, greater than 50 µM; in the test with MX1, 24 µM; with HepG2, greater than 50 µM.

For `CC1CN(C(=O)CCc2ccc(NC(=O)Nc3ccc(Cl)c(C(F)(F)F)c3)cc2)CC(C)O1` (centres undefined), the half-inhibitory concentration (IC50) with HT-29 [1], in the test on KETR3, in the test on A-375, in the test with MX1 and in the test with HepG2 was greater than 50 µM throughout.

On to `CNC(=O)/C(C)=C/c1ccc(NC(=O)Nc2ccc(Cl)c(C(F)(F)F)c2)cc1`, for which the IC50 was greater than 50 µM with HT-29 [1]; greater than 50 µM in the test on KETR3; greater than 50 µM with A-375; greater than 50 µM with MX1; 44.3 µM in the test on HepG2.

Turning to `C/C(=C\c1ccc(NC(=O)Nc2ccc(Cl)c(C(F)(F)F)c2)cc1)C(=O)NC(C)c1ccccc1` (centres undefined), the IC50 with HT-29 [1], in the test on KETR3, in the test with A-375, in the test on MX1 and with HepG2 was greater than 50 µM throughout.

As for `C/C(=C\c1ccc(NC(=O)Nc2ccc(Cl)c(C(F)(F)F)c2)cc1)C(=O)N1CC(C)OC(C)C1` (centres undefined), the IC50 in the test with HT-29 [1], in the test on KETR3, in the test on A-375, in the test with MX1 and with HepG2 was greater than 50 µM each time.

For the compound `CNC(=O)/C=C(\C)c1ccc(NC(=O)Nc2ccc(Cl)c(C(F)(F)F)c2)cc1`, the half-inhibitory concentration (IC50) in the test on HT-29 [1], with KETR3, in the test with A-375, in the test on MX1 and in the test on HepG2 was greater than 50 µM each time.

As for `C/C(=C\C(=O)NC(C)c1ccccc1)c1ccc(NC(=O)Nc2ccc(Cl)c(C(F)(F)F)c2)cc1` (centres undefined), the half-inhibitory concentration (IC50) in the test on HT-29 [1], in the test on KETR3, in the test with A-375, in the test on MX1 and in the test with HepG2 was greater than 50 µM each time.

For `C/C(=C\C(=O)N1CC(C)OC(C)C1)c1ccc(NC(=O)Nc2ccc(Cl)c(C(F)(F)F)c2)cc1` (centres undefined), the IC50 in the test with HT-29 [1] was 26.2 µM; in the test on KETR3, greater than 50 µM; in the test on A-375, 46.2 µM; in the test with MX1, greater than 50 µM; in the test on HepG2 it was greater than 50 µM.

In the case of `CNC(=O)/C=C/Oc1ccc(NC(=O)Nc2ccc(Cl)c(C(F)(F)F)c2)cc1`, the IC50 with HT-29 [1] was greater than 50 µM; in the test with KETR3, greater than 50 µM; with A-375, 36.8 µM; in the test with MX1, 18.8 µM; with HepG2, 24.2 µM.

Regarding `CC(NC(=O)/C=C/Oc1ccc(NC(=O)Nc2ccc(Cl)c(C(F)(F)F)c2)cc1)c1ccccc1` (centres undefined), the IC50 was greater than 50 µM in the test on HT-29 [1]; 14.5 µM with KETR3; 20.7 µM in the test with A-375; 13.7 µM with MX1; 14.1 µM in the test on HepG2.

On to `CC(NC(=O)/C=C/Oc1ccc(NC(=O)Nc2cc(C(F)(F)F)ccc2Cl)cc1)c1ccccc1` (centres undefined), for which the IC50 in the test on HT-29 [1] was greater than 50 µM; in the test on KETR3, 16.4 µM; in the test on A-375 it was 16 µM; in the test with MX1 it was 16.1 µM; in the test on HepG2, 11.9 µM.

Turning to `CNC(=O)C#Cc1ccc(NC(=O)Nc2ccc(Cl)c(C(F)(F)F)c2)cc1`, the IC50 is 14 µM in the test with HT-29 [1]; 24.7 µM with KETR3; greater than 50 µM in the test with A-375; 26.4 µM in the test on MX1; 23.3 µM with HepG2.

As for `CC(NC(=O)C#Cc1ccc(NC(=O)Nc2ccc(Cl)c(C(F)(F)F)c2)cc1)c1ccccc1` (centres undefined), the IC50 amounted to 4.92 µM in the test with HT-29 [1]; 21.4 µM in the test with KETR3; 16.8 µM with A-375; 12.8 µM in the test on MX1; 20.5 µM in the test on HepG2.

As for `CC(NC(=O)C#Cc1ccc(NC(=O)Nc2cc(C(F)(F)F)ccc2Cl)cc1)c1ccccc1` (centres undefined), the IC50 with HT-29 [1] worked out at 3.17 µM; in the test with KETR3 it was 23.2 µM; in the test with A-375, 30.5 µM; in the test on MX1, 16.1 µM; in the test on HepG2, 19 µM.

Regarding `CNC(=O)c1cccc(-c2ccc(NC(=O)Nc3ccc(Cl)c(C(F)(F)F)c3)cc2)c1`, the IC50 with HT-29 [1] was 29.3 µM; with KETR3 it was 39.3 µM; with A-375, 46.5 µM; in the test with MX1, greater than 50 µM; with HepG2 it was 37.1 µM.

For the compound `CC(NC(=O)c1cccc(-c2ccc(NC(=O)Nc3ccc(Cl)c(C(F)(F)F)c3)cc2)c1)c1ccccc1` (centres undefined), the IC50 in test [2] was greater than 50 µM; with HT-29 [1], 6.32 µM; with KETR3, 6.46 µM; in the test on A-375 it was 5.17 µM; in the test with MX1, 5.24 µM; with HepG2, 5.67 µM. In addition, in test [3], the IC50 was greater than 50 µM.

For `CC(NC(=O)c1ccc(-c2ccc(NC(=O)Nc3ccc(Cl)c(C(F)(F)F)c3)cc2)cc1)c1ccccc1` (centres undefined), the IC50 in the test with HT-29 [1] is 5.96 µM; in the test with KETR3 it was 19.3 µM; in the test on A-375 it was 12.8 µM; in the test on MX1, 4.63 µM; in the test on HepG2, 16.8 µM.

With `CC(NC(=O)c1ccc(-c2ccc(NC(=O)Nc3cc(C(F)(F)F)ccc3Cl)cc2)cc1)c1ccccc1` (centres undefined), the IC50 in the test with HT-29 [1] was found to be 6.57 µM; in the test with KETR3, 16.8 µM; in the test on A-375, 16.9 µM; with MX1, 17.7 µM; with HepG2, 18.4 µM.

Consider `CC1CN(C(=O)c2ccc(-c3ccc(NC(=O)Nc4ccc(Cl)c(C(F)(F)F)c4)cc3)cc2)CC(C)O1` (centres undefined), for which the IC50 in the test with HT-29 [1] was 2.05 µM; with KETR3, 41.9 µM; in the test on A-375 it was greater than 50 µM; with MX1, greater than 50 µM; in the test on HepG2, 31.1 µM. Also, in the test on HT-29 [4], the “Ratio IC50” value is 8.

For the compound `CC1CN(C(=O)c2ccc(-c3ccc(NC(=O)Nc4cc(C(F)(F)F)ccc4Cl)cc3)cc2)CC(C)O1` (centres undefined), the 50% inhibitory concentration (IC50) in the test with HT-29 [1] was 1.9 µM; in the test on KETR3, greater than 50 µM; with A-375, greater than 50 µM; in the test on MX1 it was greater than 50 µM; in the test on HepG2, greater than 50 µM. Also, in the test with HT-29 [4], the “Ratio IC50” value worked out at 8.

Regarding `CNC(=O)c1cc(Oc2ccc(NC(=O)Nc3ccc(Cl)c(C(F)(F)F)c3)cc2)ccn1` [SORAFENIB], the IC50 amounted to 15.2 µM in the test with HT-29 [1]; 18.8 µM in the test on KETR3; 9.17 µM with A-375; 8.27 µM in the test on MX1; 8.67 µM with HepG2.

The values above are taken from ChEMBL document CHEMBL3259740, “Design, synthesis and evaluation of novel diaryl urea derivatives as potential antitumor agents” (Eur J Med Chem, 2014).
